Measured values of several laboratories.
Protocols differ between the studies behind these lines.
Target: D(2) dopamine receptor (DRD2, Homo sapiens, UniProt P14416)

CCS(=O)(=O)c1cc2cc(C[C@](O)(CC(C)(C)c3ccc(F)cc3C(N)=O)C(F)(F)F)[nH]c2cn1
inhibition (ligand displacement; 10 µM): -12.2%

COc1ccc(N2CCN(CC(O)COc3ccc(C(C)=O)cc3OC)CC2)cc1 (stereo not shown)
inhibition (enzyme activity, inhibitor; 10 µM): 27.4%

O=c1nc(-c2ccccn2)sc2ccccc12
inhibition (ligand displacement; 10 µM): 22.9%

Cc1ccc(OC[C@@H]2CN(CCN3CCc4ccccc43)CCO2)cn1
inhibition (ligand displacement, radioligand; 10 µM): 18.8%

CO[C@H]1CC[C@H](CNc2ccc(S(=O)(=O)NC(=O)c3ccc(N4CCN(CC5=C(c6ccc(Cl)cc6)CC(C)(C)CC5)CC4)cc3Oc3cnc4[nH]ccc4c3)cc2[N+](=O)[O-])CC1
inhibition (ligand displacement; 10 µM): -24%

O=C1C2CCCN2C(=O)N1CCCCN1CCN(c2cccc(Cl)c2)CC1 (stereo not shown)
inhibition (enzyme activity, inhibitor; 10 µM): 65.4%

O=C(CCCN1CCC(O)(c2ccc(Br)cc2)CC1)c1ccc(F)cc1
kon (binding): 2.67e+06 M⁻¹ s⁻¹

O=C(c1ccccc1Cl)N1CCN(CCNc2cc(=O)oc3ccccc23)CC1
inhibition (enzyme activity, inhibitor; 10 µM): 31.2%

COc1cccc(OC[C@@H]2CN(CCN3CCc4ccccc43)CCO2)c1
inhibition (ligand displacement, radioligand; 10 µM): 36.5%

Cc1cc(NC(=O)c2cccc(S(F)(F)(F)(F)F)c2)cc(-n2ccn3nc(-c4cccnc4)cc23)c1
inhibition (ligand displacement, radioligand; 10 µM): 12.3%

Cc1[nH]n(-c2ccc([N+](=O)[O-])cc2)c(=O)c1C=NCCN1CCN(C(=O)c2cccc(F)c2)CC1
inhibition (enzyme activity, inhibitor; 10 µM): 20.6%

Cc1nc2cc(OCCCCN3CCN(c4cccc5c4OCCO5)CC3)ccc2s1
Emax (β-arrestin recruitment, agonist; HTLA): 35%

COc1cc(OC)c(OC)cc1CN1CCN(Cc2c[nH]c3ccccc23)CC1
inhibition (enzyme activity, inhibitor; 10 µM): 34.6%

CCC(=NO)C(C)=Cc1ccc(F)c(C)c1
inhibition (ligand displacement; 10 µM): -6.57%

Cc1cc(C)cc(NC(=O)CN2CCN(C(=O)c3ccco3)CC2)c1
inhibition (enzyme activity, inhibitor; 10 µM): 8.3%

Cc1ccnc(OC[C@H]2CN(CC(=O)N3CCc4ccccc43)CCO2)c1
inhibition (ligand displacement, radioligand; 10 µM): -7.3%

CCc1ccc(N2CCN(CC(O)COc3ccc(C(C)=O)cc3OC)CC2)cc1 (stereo not shown)
inhibition (enzyme activity, inhibitor; 10 µM): 11.2%

Clc1cncc(OC[C@@H]2CN(CCN3CCc4ccccc43)CCO2)c1
inhibition (ligand displacement, radioligand; 10 µM): 60%

Cc1cccc(N2CCN(CC(O)COc3ccc4ccccc4c3)CC2)c1C (stereo not shown)
inhibition (enzyme activity, inhibitor; 10 µM): 24.4%

CS(=O)(=O)c1cc(C2(NC(=O)c3cncc4c3cnn4-c3ccc(F)cc3)CC2)ccn1
inhibition (cell-free assay; 10 µM): 6.62%

O=C1c2ccccc2CCN1CCCCN1CCN(c2cccc(Cl)c2Cl)CC1
inhibition (ligand displacement, radioligand; 10 µM): 99.3%

O=C(NCc1ncc(C(F)(F)F)cc1Cl)c1ccc2c(c1)C1(CCS(=O)(=O)CC1)[C@@H](C1CC1)N2S(=O)(=O)c1ccc(F)cc1
inhibition (ligand displacement; 10 µM): -8.4%

O=C(CN1CCO[C@H](COc2cccnc2)C1)N1CCc2ccccc21
inhibition (ligand displacement, radioligand; 10 µM): 9.9%

CCOc1cc(N2C3COCC2CN(C(=O)[C@H]2C[C@H](O)CN2c2ccc(Cl)cc2)C3)ccc1Cl
inhibition (cell-free assay; 10 µM): 7.26%

O=C(CN1CCO[C@H](COc2ccccc2)C1)N1CCc2ccccc21
inhibition (ligand displacement, radioligand; 10 µM): 13.6%
